Here are results for one sequence from PMC6335142 (Korean Journal for Food Science of Animal Resources, 2018).

For one assay, the system named is HCT116 cells. The assay is described as follows: MTT cell viability / proliferation assay in HCT116 cells. The assay is classed as cell-based, human. As to conditions: 24 h. Summed up: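 HCT116 cells grown in RPMI1640 with 10% FBS and 1% antibiotics at 37℃, 5% CO2, then seeded at 2×10^4 cells/well and left 24 h. Peptide added at 0–250 μg/mL for 24 h. MTT was added to a final 0.5 mg/mL for 4 h, and the formazan was dissolved in DMSO and read at 540 nm. Data given as means and SEM, with GLM ANOVA and Tukey test, p<0.05.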

The test system of assay [1] is ERK, JNK and p38 MAP kinase. Put plainly: Western blot of MAP kinase. The assay is classed as cell-based, human. The following applies: 24 h, HCT116 cells. In outline: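 HCT116 cells seeded at 2×10^5 cells/well, incubated overnight at 37℃, then given peptide at varying concentrations for 24 h. Cells washed in dPBS and lysed on ice in pH 8.0 NaCl/Tris/NP40 buffer with protease inhibitors. 15 μg protein run on 10% SDS-PAGE and blotted to PVDF, blocked in 5% BSA. Blots probed overnight at 4℃ with total and phospho ERK, JNK, p38 and β-actin antibodies (1:200), then HRP secondary. Detection by ECL chemiluminescence.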
(In general: In western blotting, separated proteins are transferred to a membrane and probed.)

The nature of assay [2]: Oxygen radical absorbance capacity. The assay is classed as biochemical. In outline: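 Sample or trolox standard mixed with 80 nM fluorescein and held 15 min at 37℃, then 150 mM AAPH added. Fluorescence (ex 480, em 520 nm) recorded every minute at 37℃. Net AUC was converted through a trolox regression and reported as μmol trolox equivalent. RP-HPLC fractions (C18, 0–40% acetonitrile in 0.1% TFA, 215 nm) were lyophilized and taken up in 75 mM phosphate buffer. Values given as means and SEM with Tukey test.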

Marks after values point to notes of the source that are not given here. Where no end group is shown, it is not given here.

As to “CCCCSVQK (cysteine pairing not given here) [P3]”, the “Growth of HCT116 cells” value with HCT116 cells (0–250 μg/mL) is “inhibited the growth of HCT116 cells in a dose-dependent manner”. Also, in the assay on HCT116 cells (250 μg/mL), the “Inhibition of HCT116 cell proliferation” value worked out at 25.24%. Besides, the “Inhibition of HCT116 cells (as printed in results text)” value in the assay with HCT116 cells (250 μg/mL, vs control) came out at 74.76%. Besides, the p38 phosphorylation result in assay [1] (0, 50, 100 and 250 μg/mL) is recorded as “significantly phosphorylated by P3 with dose dependent”. The ERK phosphorylation entry in assay [1] (50 μg/mL) was “activated”. For the same sequence, in assay [1] (100 and 250 μg/mL), the JNK phosphorylation entry was “significantly activated”. Further, the “ORAC value of RP-HPLC fraction” value in assay [2] (each 2-mL fraction lyophilized and re-dissolved in 0.5 mL 75 mM phosphate buffer) is reported as 94.21 μmol of TE. In addition, in assay [2] (fluorescein 80 nM, AAPH 150 mM, 37℃, trolox standard, means, SEM 4.662), the ORAC was 202.66^a µM TE/g of dry matter.
